The values that follow come from ChEMBL document CHEMBL4513216, “Probing the Open Global Health Chemical Diversity Library for Multistage-Active Starting Points for Next-Generation Antimalarials” (ACS Infect Dis, 2020).

A short description of this series: Toxicity liver stage against HepG2, at 10uM. Details: test concentration 10 uM, cell line HepG2-A16-CD81EGFP. The class given is cell-based. As to conditions: human, HepG2-A16-CD81EGFP cells; read-out: INHIBITION
The gist of the method:
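Uninfected HepG2-A16-CD81EGFP cells, 3 × 10^3 per well, 1536-well, plated on prespotted compound at 10 μM final, parasite-free screening media added to match infected plates; puromycin 10 μM positive, DMSO 0.5% negative; run in parallel with 48 h PbLuc assay at 37 °C, 5% CO2; viability by CellTiter-Glo luminescence, normalized to controls.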
For `CC(C)n1nnnc1-c1ccc(NC(=O)CCC(F)(F)F)cc1F`, the cytotoxicity at 10 µM was -2.5%.

As for `CC(C)NC(=O)C1CCC2(CCN(Cc3cnn(C)c3)CC2)CO1` (stereo not given), the cytotoxicity at 10 µM is 9.67%.

For `Cc1noc(C)c1C(=O)NCCN1CCN(S(C)(=O)=O)CC1`, the cytotoxicity at 10 µM is -12.4%.

In the case of `O=C(NC1CC1)[C@H]1CN(Cc2ccccc2)C[C@@H]1C(=O)c1ccccc1`, the cytotoxicity at 10 µM is 0.401%.

Turning to `CNc1cncc(C2CCN(S(C)(=O)=O)CC2)n1`, the cytotoxicity at 10 µM turned out to be 3.54%.

As to `CCN(CC)C[C@H]1CN2CC[C@H]1C[C@@H]2CNC(=O)c1ccco1`, the cytotoxicity at 10 µM was -2.49%.

`NC(=O)CSc1ccccc1NC(=O)C1CCCCC1`: the cytotoxicity at 10 µM is -127%.

In the case of `Cc1cc(C(=O)NCC(F)(F)F)c2c(C3CCNCC3)noc2n1`, the cytotoxicity at 10 µM came out at 10.4%.

`CCc1[nH]c2c(CNC(=O)C3CNC(=O)C3)cc(C)cc2c1C` (stereo not given): the cytotoxicity at 10 µM amounted to 2.75%.

Regarding `CC(C)(C)c1ccc(C2(C(=O)NCCS(N)(=O)=O)CC2)cc1`, the cytotoxicity at 10 µM was 0.515%.

Regarding `COc1ccc(C2(C(=O)NC3CCc4nccn4C3)CCCC2)cc1` (stereo not given), the cytotoxicity at 10 µM came out at 4.48%.

Regarding `COCCN1C[C@H]2CCN(C(=O)c3cc(C)on3)CC[C@H]2S1(=O)=O`, the cytotoxicity at 10 µM was -1.69%.

Regarding `COC(=O)c1cccc2nc([C@H]3CCN(C4CCN(C)CC4)C3)oc12`, the cytotoxicity at 10 µM is -3.54%.

For `CC(=O)NCC(=O)N1CCOC2(CCCN(c3cccnc3)C2)C1` (stereo not given), the cytotoxicity at 10 µM was -12.8%.

Take `CCc1nc2ccccc2c(=O)n1CC1(O)CCN(C(=O)C2CC2)CC1`: the cytotoxicity at 10 µM was -18.3%.

On to `N#CCCN(CC1CCOC1)Cn1ccc(-c2cccs2)n1` (stereo not given), for which the cytotoxicity at 10 µM was determined as 10.9%.

As for `CO[C@H]1CNC[C@@H]1NC(=O)c1cc(C)nc2c(C)cc(C)cc12`, the cytotoxicity at 10 µM stood at 4.12%.

For `Cn1ccc(C(=O)N2CCN(CC(O)C(C)(C)C)CC2)cc1=O` (stereo not given), the cytotoxicity at 10 µM turned out to be 2.76%.

Regarding `O=C(N[C@@H]1CN[C@H]2CCCO[C@H]21)c1cnccn1`, the cytotoxicity at 10 µM amounted to 6.38%.

`CCN(C)C(=O)C1(c2ccc(F)cc2F)CCC1`: the cytotoxicity at 10 µM was -7.74%.

Regarding `CCOC(=O)[C@H]1CNC[C@@H]1C(F)(F)F`, the cytotoxicity at 10 µM was 7.06%.

`CC(C)c1ccccc1NC(=O)N1C[C@H]2CC[C@@H](C1)N(C)C2=O`: the cytotoxicity at 10 µM is -3%.

In the case of `CCc1n[nH]c(C2CN(C(=O)c3ccnc(C)n3)CCO2)n1` (stereo not given), the cytotoxicity at 10 µM was -7.06%.

With `CN(CCc1ccccn1)S(=O)(=O)N1CCCC1c1ccco1` (stereo not given), the cytotoxicity at 10 µM is -14.8%.

With `Fc1cnc(N2CCO[C@H]3[C@H](OCC4CCOCC4)CC[C@@H]32)nc1`, the cytotoxicity at 10 µM stood at 10.7%.

Regarding `Cc1nn(C)c(N(C)C)c1CNCC(O)c1ccccc1` (stereo not given), the cytotoxicity at 10 µM was -0.989%.

Consider `CC(=O)Nc1nc(C(=O)N2CCCC(n3nc(C)nc3C)C2)cs1` (stereo not given), for which the cytotoxicity at 10 µM was -2.06%.

With `CNC(=O)[C@H]1CC[C@@H]2[C@@H](CCN2C(=O)N(C)C)O1`, the cytotoxicity at 10 µM was 6.86%.

On to `O=C1O[C@@H]2CN(Cc3ccccc3)C[C@@H]2N1CCCN1CCOCC1`, for which the cytotoxicity at 10 µM was -1.18%.

Consider `CN(C)C(=O)C1CCCN1CCCNC(=O)c1ccccc1Cl` (stereo not given), for which the cytotoxicity at 10 µM was -8.27%.

In the case of `Cc1ccc(S(=O)(=O)NC(=O)c2cccc3c2OCCO3)c(C)c1`, the cytotoxicity at 10 µM worked out at 3.25%.

`CN1CCCNC(=O)C12CCN(C(=O)c1ccc3[nH]cnc3c1)CC2`: the cytotoxicity at 10 µM was -1.16%.

On to `CC(C(=O)NCC1(c2cccc(Br)c2)CCC1)S(C)(=O)=O` (stereo not given), for which the cytotoxicity at 10 µM came to 6.88%.

Turning to `CCc1cnc(CCNC(=O)N2CCCC(c3ncc[nH]3)C2)s1` (stereo not given), the cytotoxicity at 10 µM was -4.15%.

Regarding `CC(C)C(=O)N1CCCC2(CCCN2CC2CCCC2)C1` (stereo not given), the cytotoxicity at 10 µM stood at 5.25%.

Turning to `CSCCC(=O)N1CCC(CCC(=O)NCC2CCCO2)CC1` (stereo not given), the cytotoxicity at 10 µM stood at 10.7%.

`N#Cc1ccc(CN2CC3(CCCCN3c3cccnc3)CC2=O)cc1` (stereo not given): the cytotoxicity at 10 µM was determined as 0.995%.

`CCc1nc(NC2CCCN(C(=O)C3CC3)C2)c2cnn(C)c2n1` (stereo not given): the cytotoxicity at 10 µM was -1.05%.

Take `CN(C)C(=O)[C@H]1C[C@@H]2CCN(C3CCOCC3)C[C@@H]2O1`: the cytotoxicity at 10 µM is -3.01%.

Turning to `CCOC(=O)CCNC(=O)N1CCCC(CNC(=O)c2ccco2)C1` (stereo not given), the cytotoxicity at 10 µM is 14.9%.

With `Cc1cnn(CC2CCCN2C(=O)c2csc(-c3nnc[nH]3)n2)c1` (stereo not given), the cytotoxicity at 10 µM is -2.94%.

Regarding `CC(=O)N1CCC(c2nccnc2C)CC1`, the cytotoxicity at 10 µM is -2.82%.

Regarding `CCN(CC(=O)NC)C(=O)Cc1csc(C(C)C)n1`, the cytotoxicity at 10 µM was -3.61%.

In the case of `NC(=O)CN1CCCC(c2cncc(Nc3ncccn3)n2)C1` (stereo not given), the cytotoxicity at 10 µM was -2.61%.

On to `CCNC(=O)CN1CCCN(C(=O)C2CCCc3[nH]ncc32)CC1` (stereo not given), for which the cytotoxicity at 10 µM is 4%.

As to `CN(Cc1ccc([S+](C)[O-])cc1)c1ccc(Cl)cn1` (stereo not given), the cytotoxicity at 10 µM came out at 8.97%.

For `Cc1ccc(C(=O)N2CCC3(CCC(=O)N(CC(N)=O)C3)CC2)cc1`, the cytotoxicity at 10 µM was -0.527%.

In the case of `Cc1nnc(CN2CCC(c3nc4cc(Cl)ccc4o3)CC2)n1C`, the cytotoxicity at 10 µM was -3.49%.

For `O=C(CCN1CCC(C(=O)c2cc(F)ccc2F)CC1)NC1CCCC1`, the cytotoxicity at 10 µM was found to be 4.76%.

Regarding `Cc1ccc(CCC(=O)N2CCOCC2)cc1Cl`, the cytotoxicity at 10 µM worked out at 12.3%.

Turning to `Cc1cccc(OC2CCN(C(=O)c3ccc4ncsc4c3)CC2)n1`, the cytotoxicity at 10 µM was -3.78%.

On to `Cc1cnn(CC2CCCN2CC(=O)Nc2nccs2)c1` (stereo not given), for which the cytotoxicity at 10 µM is -4.34%.

For the compound `Cc1noc(C)c1CN1CC[C@H]2OCC[C@@]2(C(=O)NCC2CC2)C1`, the cytotoxicity at 10 µM was -77.2%.

For the compound `CC(C)c1nc2n(n1)CC(NCc1ncc(-c3ccccc3)o1)CC2` (stereo not given), the cytotoxicity at 10 µM was -0.361%.

For the compound `CN(Cc1ccccc1Cl)C(=O)c1cc(CN2CCC(O)CC2)on1`, the cytotoxicity at 10 µM is 0.0227%.

As to `Cc1noc(C)c1CN1CCC(NC(=O)OC(C)(C)C)CC1`, the cytotoxicity at 10 µM came to 6.27%.

Regarding `CO[C@H]1CN(C(C)C)C[C@@H]1NC(=O)Nc1ccc(C(F)(F)F)cc1`, the cytotoxicity at 10 µM is 2.05%.

For the compound `Cc1noc(C)c1-c1nc(C2CCCN(CCC(N)=O)C2)ccc1CO` (stereo not given), the cytotoxicity at 10 µM is -2.66%.

Turning to `COCc1nccc(C2CCCN(Cc3ccccc3C#N)C2)n1` (stereo not given), the cytotoxicity at 10 µM was determined as 6.05%.

For `CN(CCOc1ccc(C#N)cc1)CC1CC1`, the cytotoxicity at 10 µM turned out to be 1.47%.

For `CC(C)CNC(=O)c1nc(COc2ccc3c(c2)OCO3)no1`, the cytotoxicity at 10 µM was 2.93%.

Regarding `Cc1ccc(S(=O)(=O)NC(C)C#N)cc1Br` (stereo not given), the cytotoxicity at 10 µM came to 0.727%.

Regarding `CC(C1CC1)n1nccc1NC(=O)CN(C)C(=O)OC(C)(C)C` (stereo not given), the cytotoxicity at 10 µM came out at 0.258%.

Consider `CC(C)n1nc2c(cc1=O)CN(c1ncnc3ccccc13)CC2`, for which the cytotoxicity at 10 µM worked out at 52.2%.

As to `CCCc1cc(=O)n(CC(=O)NC(C)C)c(-n2nc(C)cc2C)n1`, the cytotoxicity at 10 µM was 2.74%.

As for `CN(CCc1ccccc1)Cc1nc2c(cnn2C)c(=O)[nH]1`, the cytotoxicity at 10 µM is -3.18%.

With `O=C(NCc1ccccc1Cn1cncn1)N1CCCC1`, the cytotoxicity at 10 µM was -5%.

`CC(C)NC(=O)Nc1nc2c(s1)CN(C(=O)NCc1cccs1)CC2`: the cytotoxicity at 10 µM was 33%.

In the case of `CCn1cc(NC(=O)NCC(c2ccc(OC)cc2)N(C)C)cn1` (stereo not given), the cytotoxicity at 10 µM was -2.4%.

Take `CCN1CCCC(O)(c2nc(C)c(CCOc3ccccc3Cl)s2)CC1` (stereo not given): the cytotoxicity at 10 µM was -26.2%.

Regarding `Cc1csc(CCNC(=O)C2CCOC2)n1` (stereo not given), the cytotoxicity at 10 µM is -6.17%.

Take `Cc1cccc(CN2CCC(C3Nc4ccccc4S(=O)(=O)N3)CC2)n1` (stereo not given): the cytotoxicity at 10 µM is -18.9%.

As to `Cc1ccc(S(=O)(=O)c2ncccc2CN2CCN(CCO)CC2)cc1`, the cytotoxicity at 10 µM is -49.1%.

Turning to `O=C(Cn1ccnc1)N1C[C@@H]2CC[C@H](Oc3ccc(Cl)cc3)[C@@H]2C1`, the cytotoxicity at 10 µM was -3.8%.

As for `CCCc1n[nH]c(C2CN(C(=O)CCn3nc(C)cc3C)CCO2)n1` (stereo not given), the cytotoxicity at 10 µM was -11.9%.

Regarding `CN(CCO)Cc1nnc(C2CCN(C3CCCCC3)CC2)n1C`, the cytotoxicity at 10 µM came out at 20.7%.

With `CCCN1CCN(C(=O)Cc2nc(-c3ccco3)oc2C)CC1`, the cytotoxicity at 10 µM is -6.14%.

For `Cc1cnc(N2CCc3c(cnc(C)c3C(=O)O)C2)nc1`, the cytotoxicity at 10 µM was 8.1%.

`Cc1csc(NC(=O)C2(C)CN(C)CCO2)n1` (stereo not given): the cytotoxicity at 10 µM was -3.67%.

With `NCCn1cc(C(=O)N2CCNC(=O)C2c2cccc(F)c2)nn1` (stereo not given), the cytotoxicity at 10 µM was found to be 3.62%.

As for `Cc1cc(NC(=O)N2CCOC(C(N)=O)C2)ccc1Br` (stereo not given), the cytotoxicity at 10 µM was -154%.

Turning to `Cc1[nH]ncc1CCCNC(=O)Nc1ccc(S(C)(=O)=O)nc1`, the cytotoxicity at 10 µM was -3.71%.

As to `Cc1cc(C)n(C2CCCN(C(=O)Cc3cn4ccsc4n3)C2)n1` (stereo not given), the cytotoxicity at 10 µM is -6.07%.

Consider `CC(C)c1ncc2c(n1)CN(CC1CCCCO1)CC2` (stereo not given), for which the cytotoxicity at 10 µM turned out to be 8.86%.

As to `CCc1nnc(C2Cc3ccccc3CN2Cc2cc(C)on2)o1` (stereo not given), the cytotoxicity at 10 µM was -7.77%.

Consider `COCCCNC(=O)c1cc(OC)c2ccoc2c1`, for which the cytotoxicity at 10 µM was 16.9%.

In the case of `CCCS(=O)(=O)N1CCCC1c1cccc(N(C)C)c1` (stereo not given), the cytotoxicity at 10 µM amounted to 1.62%.

As to `O=C(NCCOc1ncc(Cl)cc1Cl)NCc1ccncc1`, the cytotoxicity at 10 µM is -1.86%.

With `COCc1cc(N2CCOC(c3ccc(Cl)c(Cl)c3)C2)ncn1` (stereo not given), the cytotoxicity at 10 µM came to 0.635%.

Turning to `COc1ccc(C)cc1C1(CNc2cn[nH]c(=O)c2Cl)CCOCC1`, the cytotoxicity at 10 µM was -6.65%.

In the case of `CCOCC(=O)N1CCC(Oc2ccc(C(F)(F)F)cn2)CC1`, the cytotoxicity at 10 µM stood at 11.7%.

As to `COc1c(CNCc2ccc(OCC(N)=O)cc2)c(C)nn1C`, the cytotoxicity at 10 µM is -3.81%.

For the compound `CCc1nc2n(n1)CC(NCC(=O)Nc1cc(C)on1)CC2` (stereo not given), the cytotoxicity at 10 µM is -7.21%.

On to `CCCN(CC(F)(F)F)S(=O)(=O)c1cc(C(N)=O)n(C)c1`, for which the cytotoxicity at 10 µM is -4.15%.

Consider `COc1cccc(C2CC(=O)Nc3c2cnn3C(C)(C)C)c1` (stereo not given), for which the cytotoxicity at 10 µM is -8.54%.
